Screens as filed in PubChem BioAssay.
The list is not random: actives were taken first. Their share in the collection is about 29%.
Ecoli WT expand – E. coli BW25113 growth inhibition, expanded screen | OD600 absorbance | growth inhibition, % at 100 µM | 98,000 tested, 0.15% active;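 active = growth inhibition above about 50% at one test dose, limit read from the data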;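 also: growth measured after 20 h incubation at 37 °C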
CYP2C9 inhib – blocks human cytochrome P450 2C9; P11712; CYP2C9 Supersomes, luciferin-H conversion, luminescence; inhibition, % at 5 µM; 96,000 tested, 20% active;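 active = blocking of liver enzyme CYP2C9 beyond about 50% at 5 µM, limit read from the data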
Target sequence (P11712 whole entry, looked up): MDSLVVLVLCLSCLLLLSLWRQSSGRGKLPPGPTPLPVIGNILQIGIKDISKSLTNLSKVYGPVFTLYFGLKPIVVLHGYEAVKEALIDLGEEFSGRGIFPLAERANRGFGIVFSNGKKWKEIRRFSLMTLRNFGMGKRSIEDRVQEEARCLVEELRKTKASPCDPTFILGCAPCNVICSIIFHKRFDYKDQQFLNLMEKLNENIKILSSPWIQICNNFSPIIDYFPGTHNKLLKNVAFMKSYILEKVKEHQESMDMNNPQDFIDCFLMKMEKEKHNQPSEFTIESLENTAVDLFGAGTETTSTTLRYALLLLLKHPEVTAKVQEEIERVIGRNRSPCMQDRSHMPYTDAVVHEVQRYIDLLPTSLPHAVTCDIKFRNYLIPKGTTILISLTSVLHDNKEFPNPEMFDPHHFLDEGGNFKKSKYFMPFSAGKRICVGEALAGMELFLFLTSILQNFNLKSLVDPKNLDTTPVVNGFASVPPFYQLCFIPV
CYP2C19 inhib – human CYP2C19 inhibition; CYP2C19 Supersomes, luciferin-H EGE luminescence, 30 min; P33261; 96,000 tested, 21% active; inhibition, % at 5 µM;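 active = CYP2C19 inhibition above a set limit at 5 µM in the primary screen, cut at about 50% in these data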;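 also: plate controls were negative control wells for no effect and 2.5 mM tranylcypromine positive control for full effect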
CYP2C9 act – CYP2C9 (human) activation; AID 1024; recombinant CYP2C9, luciferin-H conversion, luminescence; stronger effect = higher value; factor 1 = untreated enzyme, 0 = blocked; activation factor at 5 µM; P11712; 96,000 tested, 1.4% active;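 active = activation factor of 2 or more for CYP2C9 at a 5 µM dose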;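 also: 0 = sulfaphenazole-blocked wells and 1 = vehicle-only wells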
CYP2C19 act – cytochrome P450 2C19 (human) activation; P33261; recombinant CYP2C19, luciferin-H EGE luminescence; stronger effect = higher value; 0 = fully inhibited enzyme, 1 = untreated enzyme; activation factor at 5 µM; 96,000 tested, under 10 active; AID 1025;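 active = activation factor of at least 2 at 5 µM in the primary screen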;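 also: 0 = wells with 2.5 mM tranylcypromine and 1 = vehicle-only wells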
Ecoli tolC – growth inhibitors of E. coli BW25113 tolC mutant; OD615; growth inhibition, % at 10 µM (by protocol); 65,000 tested, 2.2% active;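 active = growth inhibition at or above a cutoff equal to the mean over every tested compound plus 3 SD, cut at about 60% in these data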;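 also: growth measured after 20 h incubation at 37 °C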
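Test system – E. coli BW25113 ΔtolC::kan, tolC deletion mutant strain · Detection – OD at 615 nm · Buffer or medium – LB with kanamycin 50 µg/mL · Times – 20 h compound exposure of bacteria at 37 °C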
Numbers without * were called inactive; nt = no result shown.

SMILES	Ecoli WT expand	CYP2C9 inhib	CYP2C19 inhib	CYP2C9 act	CYP2C19 act	Ecoli tolC
N#Cc1cc(N)ccc1Sc1ccccc1	12	-104	46	2*	0.5	nt
Cc1ccc2cc3c(nc2c1)N(Cc1ccco1)CC3	11	5	9	1	0.9	18
O=C(Nc1cccc(F)c1)C1CCCN1S(=O)(=O)c1cccc2cccnc12 (stereo not given)	3	81*	80*	0.2	0.2	-9
FC(F)Sc1ccc(NC(=S)NC2CCCCC2)cc1	13	-143	75*	2.4*	0.2	nt
Cc1ccc(-c2nc(N/N=C/c3cccc([N+](=O)[O-])c3)c3ccccc3n2)cc1	-8	nt	nt	nt	nt	nt
O=c1c2ccccc2n(Cc2ccccc2F)c(=O)n1Cc1ccccc1F	-13	-20	-14	1.2	1.1	nt
COC(=O)c1ccccc1NC(=O)c1ccc(COc2ccc(C)c(C)c2)o1	-4	-4	52*	1	0.5	nt
COc1cc(OC)cc(OCC(O)Cn2ccnc2)c1 (stereo not given)	-6	91*	98*	0.1	0	-16
Cc1ccc(C(=O)N2c3ccc(F)cc3CCC2C)o1 (stereo not given)	-5	27	53*	0.7	0.5	16
Cc1ccc2nc(NC(=O)CSc3nc4c(c(=O)n3C)SC(C)C4)sc2c1 (stereo not given)	-15	68*	48	0.3	0.5	9
CCC(=O)N1CCN(c2cc3c(cc2F)c(=O)c(C(=O)O)cn3CC)CC1	nt	nt	nt	nt	nt	100*
CCN(CC)c1nc(OCCNC(=O)Nc2ccccc2)nc(N(CC)CC)n1	-3	88*	48	0.1	0.5	nt
Cc1c(C(=O)Nc2ccc(Cl)cc2)c2ccccn2c1C(=O)c1ccccc1	-15	33	15	0.7	0.9	nt
Cn1c(SCc2ccc(C#N)cc2Cl)nc2ccccc21	-4	33	57*	0.7	0.4	16
Cc1ccc(CNC(=O)CC2C(=O)Nc3c2c(=O)n(C)c(=O)n3Cc2ccccc2)cc1 (stereo not given)	4	22	0	0.8	1	nt
Brc1ccc(-c2nc3ncccn3c2NC2CCCCC2)o1	-3	56*	48	0.4	0.5	nt
Cc1cccn2c(=O)c3cc(C(=O)NCCCn4ccnc4)n(C)c3nc12	-7	60*	32	0.4	0.7	4
COCc1cc(C)c2c(N)c(C#N)sc2n1	1	-36	29	1.4	0.7	-1
COc1cccc(C2C(C(=O)OC(C)C)=C(C)Nc3ncnn32)c1 (stereo not given)	-9	48	30	0.5	0.7	-3
COc1ccc(S(=O)(=O)n2nc(OC(=O)c3ccccc3Br)cc2N)cc1	3	93*	45	0.1	0.6	-15
Cc1ccc(C2C(=O)N(C3CCCC3)CC(=O)N2C2CCCCC2)cc1 (stereo not given)	1	21	17	0.8	0.8	nt
COC(=O)c1ccc(-c2cc(C(=O)O)c3cc4c(cc3n2)OCCO4)cc1	-4	0	15	1	0.9	3
COc1ccc(-n2c(C)cc(C(=O)CSc3nnc(-c4ccoc4C)n3C)c2C)cc1	-11	54*	57*	0.5	0.4	19
CCC(C)N(NC(C)=O)c1nc(Cl)nc(NC(C)C)n1 (stereo not given)	7	2	-5	1	1	nt
O=S(=O)(Nc1cccnc1Cl)c1ccc2c(c1)OCCO2	1	20	22	0.8	0.8	nt
SMILES	Ecoli WT expand	CYP2C9 inhib	CYP2C19 inhib	CYP2C9 act	CYP2C19 act	Ecoli tolC
Cc1cccc(Nc2nc(N)nc(CN3CCC(C)CC3)n2)c1C	nt	nt	nt	nt	nt	8
CCC(=O)N/C(=N/c1nc(C)cc(C)n1)Nc1cccc(OC)c1	-5	17	14	0.8	0.9	15
Cc1cc(C(=O)NCC(c2ccco2)N(C)C)no1 (stereo not given)	3	7	6	0.9	0.9	9
Cc1ccc(S(=O)(=O)N/N=C/c2ccc(OS(=O)(=O)c3ccc(C)c([N+](=O)[O-])c3)cc2)cc1	-14	91*	21	0.1	0.8	nt
COc1ccc(N(CC(=O)NCc2ccc3c(c2)OCO3)S(=O)(=O)c2c(C)nn(C)c2C)cc1	-7	16	87*	0.8	0.1	10
N#Cc1ccc(Cl)cc1NC(=O)COC(=O)c1ccc2c(c1)OCCO2	0	15	18	0.8	0.8	nt
O=c1cc(C(F)(F)F)nc(-c2ccccc2)[nH]1	-14	30	0	0.7	1	-16
CN(C)c1c([N+](=O)[O-])ncn1C	1	9	14	0.9	0.9	nt
COc1cc(C(=O)NNC(=O)NC2CCCCC2)cc(OC)c1OC	-3	-2	13	1	0.9	nt
NC(=O)CSc1nnc(-c2cccs2)n1-c1ccccc1	3	4	4	1	1	nt
Cn1nc(-c2ccccc2)c(-c2nc(-c3cccc(Cl)c3)no2)c1Cl	-5	60*	20	0.4	0.8	nt
CC1CCCCC1NC(=O)Cn1nnc(-c2ccc(Cl)cc2)n1 (stereo not given)	-6	-8	71*	1.1	0.3	0
O=C(NCc1ccco1)[C@@H]1CSC2c3ccccc3C(=O)N21 (stereo not given in full)	-4	40	57*	0.6	0.4	-9
CC1Cc2nc(SCC(=O)N3CCN(c4ccccc4)CC3)n(CCc3ccccc3)c(=O)c2S1 (stereo not given)	-11	76*	31	0.2	0.7	nt
COc1ccc(OC)c(/C=N/NC(=O)CC2C(=O)NN=C2C)c1 (stereo not given)	8	-5	-11	1	1.1	nt
Cc1ccccc1-c1ccc(C=Nc2c(C)n(C)n(-c3ccccc3)c2=O)o1	17	-22	16	1.2	0.8	-13
Cc1cccc(NC(=O)CC2C(=O)NCCN2C(=S)Nc2ccccc2)c1 (stereo not given)	6	28	19	0.7	0.8	nt
CCOc1ccc(N2C(=O)CN=C2Nc2ccccc2F)cc1	-1	8	4	0.9	1	nt
Cc1nn(-c2ccccc2)c(-c2ccccc2)c1C(=O)O	-31	31	-1	0.7	1	-5
Cc1cc(C(=O)COc2ccc(-c3nnco3)cc2)c(C)n1Cc1ccccc1	-3	62*	60*	0.4	0.4	40
Cc1ccccc1NC(=S)NC(NC(=O)c1ccccc1C)C(Cl)(Cl)Cl (stereo not given)	-8	0	3	1	1	nt
O=C(C1CCCN(Cc2ccccc2)C1)N1CCCCC1 (stereo not given)	-5	4	-6	1	1.1	nt
CCC(=O)NC1(C(F)(F)F)C(=O)Nc2c1c(=O)n(C)c(=O)n2C (stereo not given)	1	58*	72*	0.4	0.3	-9
CC1CCCC(C)N1c1nnc(N)s1 (stereo not given)	nt	nt	nt	nt	nt	2
O=C(Nc1cccc(Cl)c1)N1CCN(c2ncccn2)CC1	7	56*	89*	0.4	0.1	6
NC(=O)CCS(=O)(=O)c1ccccc1	2	-5	-12	1	1.1	-19
Cc1cc(C)nc(SCCn2c(N3CCCCC3)nc3c2c(=O)n(C)c(=O)n3C)n1	-2	11	-10	0.9	1.1	-9
O=C(NCc1cccnc1)C1CCCN(S(=O)(=O)c2ccc(Br)cc2)C1 (stereo not given)	0	46	63*	0.5	0.4	9
